Values joined by “and” are separate entries in the source; they are usually repeats but may differ in a detail not shown here. Equal entries are not always repeated.
Key:
Rattus norvegicus [1] = experiment: Compound was evaluated for diuretic activity determined by the ability to induce electrolytic excretion (Na+) at a time period of 0-5 hr for dose 27 mg/kg; assay type: functional, Urine
Summary of the method: (§1)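 Female Sprague-Dawley rats weighing 160-170 g were dosed orally at 3, 9, 27 or 81 mg/kg, housed three per cage, with three cages per dose. Urinary Na+, K+ and Cl- (mequiv × 100) and urine volume (mL) were measured over 0-5 h and 0-24 h after dosing. A placebo group was run alongside.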

Rattus norvegicus [2] = experiment: Compound was evaluated for diuretic activity determined by the ability of to induce electrolytic excretion (Cl-) at a time period of 0-24 hr for dose 3 mg/kg; assay type: functional, Urine; summary of the method: as §1
Rattus norvegicus [3] = experiment: Compound was evaluated for diuretic activity determined by the ability to induce electrolytic excretion (Cl-) at a time period of 0-5 hr for dose 9 mg/kg; assay type: functional, Urine; summary of the method: as §1
Rattus norvegicus [4] = experiment: Urine volumes in Sprague-Dawley rats was determined at time period of 0-5 hours dose 9 mg/kg; assay type: functional; summary of the method: as §1
Rattus norvegicus [5] = experiment: Urine volumes in Sprague-Dawley rats was determined at time period of 0-5 hours dose 27 mg/kg; assay type: functional; summary of the method: as §1
Rattus norvegicus [6] = experiment: Compound was evaluated for diuretic activity determined by the ability to induce electrolytic excretion (K+) at a time period of 0-24 hr for dose 9 mg/kg; assay type: functional, Urine; summary of the method: as §1
Canis familiaris [7] = experiment: Compound was evaluated for percentage recovery from urine after administration of 0.3 mg/kg dose; assay type: functional, organism-based; parameters: dose 0.3 mg/kg; settings: Canis lupus familiaris
Summary of the method: (§2)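 Catheterized mongrel dogs (average 14-16 kg, 6 per group) were given oral doses of 0.1-1.0 mg/kg. Urine was collected at 0-6 h and 6-24 h. Each 1-mL aliquot was partitioned between saturated Na2CO3 and ethyl acetate, and the organic phase was back-extracted into 0.5 N HCl. Amiloride in the acid phase was read spectrofluorometrically (excitation 365 nm, emission 420 nm). Results are mean ± SD, with % recovery.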

Rattus norvegicus [8] = experiment: Compound was evaluated for diuretic activity determined by the ability to induce electrolytic excretion (K+) at a time period of 0-24 hr for dose 81 mg/kg; assay type: functional, Urine; parameters: unit: mequiv × 100; summary of the method: as §1
Rattus norvegicus [9] = experiment: Compound was evaluated for diuretic activity determined by the ability to induce electrolytic excretion (Cl-) at a time period of 0-5 hr for dose 3 mg/kg; assay type: functional, Urine; summary of the method: as §1
Canis familiaris [10] = experiment: Diuretic activity in mongrel dog was determined by the ability to induce electrolytic excretion (CL-) at a time period of 0-5 hr after administration of 5 mg/kg dose.
Rattus norvegicus [11] = experiment: Compound was evaluated for diuretic activity determined by the ability to induce electrolytic excretion (K+) at a time period of 0-24 hr for dose 3 mg/kg; assay type: functional, Urine; summary of the method: as §1
Rattus norvegicus [12] = experiment: Compound was evaluated for diuretic activity determined by the ability to induce electrolytic excretion (K+) at a time period of 0-5 hr for dose 3 mg/kg; assay type: functional, Urine; summary of the method: as §1
Rattus norvegicus [13] = experiment: Compound was evaluated for diuretic activity determined by the ability to induce electrolytic excretion (Na+) at a time period of 0-24 hr for dose 81 mg/kg; assay type: functional, Urine; summary of the method: as §1
Rattus norvegicus [14] = experiment: Compound was evaluated for diuretic activity determined by the ability to induce electrolytic excretion (Cl-) at a time period of 0-24 hr for dose 9 mg/kg; assay type: functional, Urine; summary of the method: as §1
Canis familiaris [15] = experiment: Diuretic activity in mongrel dog was determined by the ability to induce electrolytic excretion (Na+) at a time period of 0-5 hr after administration of 5 mg/kg dose.
Rattus norvegicus [16] = experiment: Compound was evaluated for diuretic activity determined by the ability to induce electrolytic excretion (K+) at a time period of 0-5 hr for dose 9 mg/kg; assay type: functional, Urine; summary of the method: as §1
Rattus norvegicus [17] = experiment: Compound was evaluated for diuretic activity determined by the ability to induce electrolytic excretion (Cl-) at a time period of 0-24 hr for dose 27 mg/kg; assay type: functional, Urine; summary of the method: as §1
Rattus norvegicus [18] = experiment: Compound was evaluated for diuretic activity determined by the ability to induce electrolytic excretion (K+) at a time period of 0-5 hr for dose 81 mg/kg; assay type: functional, Urine; summary of the method: as §1
Rattus norvegicus [19] = experiment: Compound was evaluated for diuretic activity determined by the ability to induce electrolytic excretion (Cl-) at a time period of 0-5 hr for dose 81 mg/kg; assay type: functional, Urine; summary of the method: as §1
Rattus norvegicus [20] = experiment: Compound was evaluated for diuretic activity determined by the ability to induce electrolytic excretion (K+) at a time period of 0-24 hr for dose 27 mg/kg; assay type: functional, Urine; summary of the method: as §1
Rattus norvegicus [21] = experiment: Compound was evaluated for diuretic activity determined by the ability to induce electrolytic excretion (Na+) at a time period of 0-24 hr for dose 9 mg/kg; assay type: functional, Urine; summary of the method: as §1
Rattus norvegicus [22] = experiment: Compound was evaluated for diuretic activity determined by the ability to induce electrolytic excretion (Cl-) at a time period of 0-5 hr for dose 27 mg/kg; assay type: functional, Urine; summary of the method: as §1
Rattus norvegicus [23] = experiment: Compound was evaluated for diuretic activity determined by the ability to induce electrolytic excretion (Na+) at a time period of 0-24 hr for dose 3 mg/kg; assay type: functional, Urine; summary of the method: as §1
Rattus norvegicus [24] = experiment: Compound was evaluated for diuretic activity determined by the ability to induce electrolytic excretion (K+) at a time period of 0-5 hr for dose 27 mg/kg; assay type: functional, Urine; summary of the method: as §1
Rattus norvegicus [25] = experiment: Urine volumes in Sprague-Dawley rats was determined at time period of 0-5 hours dose 81 mg/kg; assay type: functional; summary of the method: as §1
Canis familiaris [26] = experiment: Diuretic activity in mongrel dog was determined by the ability to induce electrolytic excretion (K+) at a time period of 0-5 hr after administration of 5 mg/kg dose.
Canis familiaris [27] = experiment: Compound was evaluated for percentage recovery from urine after administration of 0.1 mg/kg dose; assay type: functional, organism-based; parameters: dose 0.1 mg/kg; settings: Canis lupus familiaris; summary of the method: as §2
Rattus norvegicus [28] = experiment: Compound was evaluated for diuretic activity determined by the ability to induce electrolytic excretion (Na+) at a time period of 0-5 hr for dose 81 mg/kg; assay type: functional, Urine; summary of the method: as §1
Rattus norvegicus [29] = experiment: Urine volumes in Sprague-Dawley rats was determined at time period of 0-5 hours dose 3 mg/kg; assay type: functional; summary of the method: as §1
Rattus norvegicus [30] = experiment: Compound was evaluated for diuretic activity determined by the ability to induce electrolytic excretion (Cl-) at a time period of 0-24 hr for dose 81 mg/kg; assay type: functional, Urine; summary of the method: as §1
Rattus norvegicus [31] = experiment: Compound was evaluated for diuretic activity determined by the ability to induce electrolytic excretion (Na+) at a time period of 0-24 hr for dose 27 mg/kg; assay type: functional, Urine; summary of the method: as §1
Rattus norvegicus [32] = experiment: Compound was evaluated for diuretic activity determined by the ability to induce electrolytic excretion (Na+) at a time period of 0-5 hr for dose 9 mg/kg; assay type: functional, Urine; summary of the method: as §1
Rattus norvegicus [33] = experiment: Compound was evaluated for diuretic activity determined by the ability to induce electrolytic excretion (Na+) at a time period of 0-5 hr for dose 3 mg/kg; assay type: functional, Urine; summary of the method: as §1
Canis familiaris [34] = experiment: Compound was evaluated for urinary levels (mg) after administration at time period
Rattus norvegicus [35] = experiment: Urine volumes was determined in Sprague-Dawley rats at time period of 0-5 hours at 81 mg/kg; assay type: functional
Summary of the method: (§3)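 Female Sprague-Dawley rats (160-170 g) were dosed orally at 3-81 mg/kg, with a placebo group. Housing was three rats per cage and three cages per dose. Urinary Na+, K+ and Cl- (mequiv × 100) and urine volume were measured over 0-5 h and 0-24 h.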

Rattus norvegicus [36] = experiment: Urine volumes was determined in Sprague-Dawley rats at time period of 0-5 hours at 27 mg/kg; assay type: functional; summary of the method: as §3
Rattus norvegicus [37] = experiment: Urine volumes was determined in Sprague-Dawley rats at time period of 0-5 hours at 3 mg/kg; assay type: functional; summary of the method: as §3
Rattus norvegicus [38] = experiment: Urine volumes was determined at time period of 0-5 hours for dose 27 mg/kg; assay type: functional; summary of the method: as §3
Rattus norvegicus [39] = experiment: Compound was evaluated for diuretic activity to induce electrolytic excretion (Cl-) at a time period of 0-24 hr for dose 3 mg/kg; assay type: functional, Urine; summary of the method: as §3
Rattus norvegicus [40] = experiment: Urine volumes was determined at time period of 0-5 hours for dose 9 mg/kg; assay type: functional; summary of the method: as §3
Rattus norvegicus [41] = experiment: Urine volumes was determined in Sprague-Dawley rats at time period of 0-5 hours at 9 mg/kg; assay type: functional; summary of the method: as §3
Rattus norvegicus [42] = experiment: Compound was evaluated for diuretic activity determined by the to induce electrolytic excretion (Cl-) at a time period of 0-24 hr for dose 81 mg/kg; assay type: functional, Urine; summary of the method: as §1
Rattus norvegicus [43] = experiment: Compound was evaluated for diuretic activity determined by the ability to induce electrolytic excretion (Cl-) at a time period of 0-24 hr for dose 3 mg/kg; assay type: functional, Urine; summary of the method: as §1

Structure (SMILES) | Diuretic effect (Rattus norvegicus [1]) | Diuretic effect (Rattus norvegicus [3]) | Diuretic effect (Rattus norvegicus [6]) | Diuretic effect (Rattus norvegicus [8]) | Diuretic effect (Rattus norvegicus [9]) | Diuretic effect (Rattus norvegicus [11]) | Diuretic effect (Rattus norvegicus [12]) | Diuretic effect (Rattus norvegicus [13]) | Diuretic effect (Rattus norvegicus [14]) | Diuretic effect (Rattus norvegicus [16]) | Diuretic effect (Rattus norvegicus [17]) | Diuretic effect (Rattus norvegicus [18]) | Diuretic effect (Rattus norvegicus [19]) | Diuretic effect (Rattus norvegicus [20]) | Diuretic effect (Rattus norvegicus [21]) | Diuretic effect (Rattus norvegicus [22]) | Diuretic effect (Rattus norvegicus [23]) | Diuretic effect (Rattus norvegicus [24]) | Diuretic effect (Rattus norvegicus [28]) | Diuretic effect (Rattus norvegicus [31]) | other results
Nc1noc(-c2nc(Cl)c(N)nc2N)n1 | 67 | 35 | 102 | 72 | 36 | 79 | 7 | 396 | 235 | 4 | 258 | 5 | 73 | 79 | 269 | 32 | 184 | 4 | 135 | 292 | Diuretic effect (Rattus norvegicus [2]): 152; Urine volume (Rattus norvegicus [4]): 28 mL; Urine volume (Rattus norvegicus [5]): 26 mL; Recovery (Canis familiaris [7]): 24.2%; Diuretic effect (Canis familiaris [10]): 4.3; Diuretic effect (Canis familiaris [15]): 6.5; Urine volume (Rattus norvegicus [25]): 25 mL; Diuretic effect (Canis familiaris [26]): 0.9; Recovery (Canis familiaris [27]): 36.2% and 22.4%; Urine volume (Rattus norvegicus [29]): 24 mL; Diuretic effect (Rattus norvegicus [30]): 344; Diuretic effect (Rattus norvegicus [32]): 69; Diuretic effect (Rattus norvegicus [33]): 64; Urinary level (Canis familiaris [34]): 0.42 mg
N=C(N)NC(=O)c1nc(Cl)c(N)nc1N [AMILORIDE] | 180 | 96 | 67 | 47 | 90 | 83 | 5 | 458 | 176 | 6 | 180 | 6 | 93 | 82 | 207 | 105 | 153 | 7 | 158 | 206 | Urine volume (Rattus norvegicus [35]): 28 mL; Recovery (Canis familiaris [7]): 29.3%; Urine volume (Rattus norvegicus [36]): 36 mL; Urine volume (Rattus norvegicus [37]): 35 mL; Diuretic effect (Rattus norvegicus [38]): 3.4; Recovery (Canis familiaris [27]): 41.4% and 40%; Diuretic effect (Rattus norvegicus [39]): 139; Diuretic effect (Rattus norvegicus [30]): 328; Diuretic effect (Rattus norvegicus [32]): 162; Diuretic effect (Rattus norvegicus [33]): 156; Diuretic effect (Rattus norvegicus [40]): 1; Urinary level (Canis familiaris [34]): 0.41 mg; Urine volume (Rattus norvegicus [41]): 33 mL
CN(C)c1nc(N)c(-c2nc(N)[n+](C)o2)nc1Cl.[I-] | 100 | 35 | 97 | 68 | 37 | 114 | 2 | 389 | 169 | 2 | 209 | 5 | 95 | 62 | 224 | 56 | 185 | 6 | 154 | 299 | Diuretic effect (Rattus norvegicus [42]): 322; Urine volume (Rattus norvegicus [35]): 31 mL; Urine volume (Rattus norvegicus [36]): 29 mL; Urine volume (Rattus norvegicus [37]): 26 mL; Diuretic effect (Rattus norvegicus [43]): 153; Diuretic effect (Rattus norvegicus [32]): 60; Diuretic effect (Rattus norvegicus [33]): 55; Urine volume (Rattus norvegicus [41]): 27 mL
